# Measurements reported in ChEMBL document CHEMBL3779798, “Novel seleno- and thio-urea derivatives with potent in vitro activities against several cancer cell lines” (Eur J Med Chem, 2016).
# pIC50: −log10 of the molar value. Activity calls are given as the source filed them. The calls are words filed in the database; no cut-off is given here.
# Columns and labels:
# HCT-116 [1] = assay: Induction of apoptosis in human HCT116 cells assessed as late apoptotic cells at 5 uM after 24 hrs by caspase3/7 reagent based flow cytometry (reference value: 2.28%); format: functional
# RKO [2] = assay: Anticancer activity against human RKO cells assessed as inhibition of cell growth after 72 hrs by MTT assay; format: functional, cell-based
# Summary of the method: (§1)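 MTT assay at 3,000 cells/well. Cells treated with DMSO or seven concentrations from 0.5 to 50 µM for 24, 48 or 72 h. MTT added 3 h before the end point; formazan dissolved in DMSO and read at 570 and 630 nm. IC50 is the concentration giving 50% growth inhibition. Media: PANC-1, BxPC3 and 1205Lu in DMEM; DU145 and A549 in RPMI 1640; HT29, HCT116 and RKO in McCoy's 5A, all with 10% FBS and pen/strep, at 37 °C and 5% CO2.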
# HCT-116 [3] = assay: Induction of apoptosis in human HCT116 cells assessed as early apoptotic cells at 2.5 uM after 24 hrs by caspase3/7 reagent based flow cytometry (reference value: 5.18%); format: functional
# HCT-116 [4] = assay: Induction of apoptosis in human HCT116 cells assessed as late apoptotic cells at 1 uM after 24 hrs by caspase3/7 reagent based flow cytometry (reference value: 2.28%); format: functional
# HT-29 [5] = assay: Anticancer activity against human HT-29 cells assessed as inhibition of cell growth after 24 hrs by MTT assay; format: functional, cell-based; conditions: HT-29, 24 h; summary of the method: as §1
# [6] = Anticancer activity against human HCT116 cells assessed as inhibition of cell growth after 24 hrs by MTT assay; format: functional, cell-based; conditions: HCT-116, 24 h; summary of the method: as §1
# HCT-116 [7] = assay: Induction of apoptosis in human HCT116 cells assessed as viable cells at 2.5 uM after 24 hrs by caspase3/7 reagent based flow cytometry (reference value: 88.4%); format: functional; conditions: HCT-116, 24 h, read-out: Activity
# A549 = assay: Anticancer activity against human A549 cells assessed as inhibition of cell growth after 24 hrs by MTT assay; format: functional, cell-based; conditions: A549, 24 h; summary of the method: as §1
# RKO [8] = assay: Anticancer activity against human RKO cells assessed as inhibition of cell growth after 48 hrs by MTT assay; format: functional, cell-based; summary of the method: as §1
# HT-29 [9] = assay: Anticancer activity against human HT-29 cells assessed as inhibition of cell growth after 72 hrs by MTT assay; format: functional, cell-based; conditions: HT-29, 72 h; summary of the method: as §1
# [10] = Anticancer activity against human PANC1 cells assessed as inhibition of cell growth after 24 hrs by MTT assay; format: functional, cell-based; conditions: PANC-1, 24 h; summary of the method: as §1
# HCT-116 [11] = assay: Potency index, ratio IC50 of 5-FU to IC50 of compound for anticancer activity against human HCT116 cells; format: functional
# Summary of the method: (§2)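 Colon lines (McCoy's 5A, 10% FBS, penicillin/streptomycin, 37 °C, 5% CO2) seeded at 3,000 cells/well and exposed 24, 48 or 72 h to DMSO or seven concentrations across 0.5–50 µM. MTT added 3 h before end; formazan dissolved in DMSO, absorbance read at 570 and 630 nm. IC50 (50% growth inhibition) from curve fitting; index is the 5-FU IC50 divided by the compound IC50.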
# HCT-116 [12] = assay: Induction of apoptosis in human HCT116 cells assessed as necrotic cells at 5 uM after 24 hrs by annexin-V staining based flow cytometry analysis (reference value: 0.72%); format: functional
# HCT-116 [13] = assay: Induction of apoptosis in human HCT116 cells assessed as late apoptotic cells at 2.5 uM after 24 hrs by annexin-V staining based flow cytometry analysis (reference value: 1.06%); format: functional
# HCT-116 [14] = assay: Induction of apoptosis in human HCT116 cells assessed as viable cells at 2.5 uM after 24 hrs by annexin-V staining based flow cytometry analysis (reference value: 90.38%); format: functional; conditions: HCT-116, 24 h, read-out: Activity
# [15] = Anticancer activity against human PANC1 cells assessed as inhibition of cell growth after 48 hrs by MTT assay; format: functional, cell-based; conditions: PANC-1, 48 h; summary of the method: as §1
# HCT-116 [16] = assay: Reduction of XIAP level in human HCT116 cells after 24 hrs by western blot analysis; format: functional, cell-based
# Summary of the method: (§3)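 HCT116 cells (6 × 10^5/well) treated with rising concentrations for 24 h. Lysed in RIPA with phosphatase and protease inhibitors and PMSF, cleared at 15,000 g for 10 min. Lysates resolved by SDS-PAGE, transferred to PVDF, probed overnight in the cold with primary antibodies, then peroxidase-linked secondary for 1–4 h at room temperature, detected by ECL; β-actin antibody used.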
# HCT-116 [17] = assay: Induction of apoptosis in human HCT116 cells assessed as viable cells at 5 uM after 24 hrs by caspase3/7 reagent based flow cytometry (reference value: 88.4%); format: functional; conditions: HCT-116, 24 h, read-out: Activity
# [18] = Anticancer activity against human 1205 Lu cells assessed as inhibition of cell growth after 24 hrs by MTT assay; format: functional, cell-based; summary of the method: as §1
# HCT-116 [19] = assay: Induction of apoptosis in human HCT116 cells assessed as necrotic cells at 1 uM after 24 hrs by annexin-V staining based flow cytometry analysis (reference value: 0.72%); format: functional
# HCT-116 [20] = assay: Decrease in pro-caspase3 level in human HCT116 cells at 0.5 to 5 uM after 24 hrs by western blot analysis; format: functional, cell-based
# Summary of the method: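 HCT116 cells (6 × 10^5/well) treated for 24 h. Whole-cell lysates made in RIPA buffer with phosphatase and protease inhibitors and PMSF, cleared at 15,000 g, resolved by SDS-PAGE and transferred to PVDF. Blots probed overnight in the cold with primary antibodies, then peroxidase-linked secondaries, and detected by ECL; β-actin antibody used.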
# [21] = Anticancer activity against human HCT116 cells assessed as inhibition of cell growth after 72 hrs by MTT assay; format: functional, cell-based; conditions: HCT-116, 72 h; summary of the method: as §1
# HCT-116 [22] = assay: Induction of apoptosis in human HCT116 cells assessed as late apoptotic cells at 5 uM after 24 hrs by annexin-V staining based flow cytometry analysis (reference value: 1.06%); format: functional
# RKO [23] = assay: Potency index, ratio IC50 of 5-FU to IC50 of compound for anticancer activity against human RKO cells; format: functional; summary of the method: as §2
# HCT-116 [24] = assay: Reduction in Bcl2 level in human HCT116 cells after 24 hrs by western blot analysis; format: functional, cell-based; summary of the method: as §3
# HCT-116 [25] = assay: Induction of apoptosis in human HCT116 cells assessed as early apoptotic cells at 5 uM after 24 hrs by annexin-V staining based flow cytometry analysis (reference value: 7.84%); format: functional
# HCT-116 [26] = assay: Induction of apoptosis in human HCT116 cells assessed as necrotic cells at 1 uM after 24 hrs by caspase3/7 reagent based flow cytometry (reference value: 4.14%); format: functional
# HCT-116 [27] = assay: Induction of apoptosis in human HCT116 cells assessed as viable cells at 1 uM after 24 hrs by annexin-V staining based flow cytometry analysis (reference value: 90.38%); format: functional; conditions: HCT-116, 24 h, read-out: Activity
# HCT-116 [28] = assay: Induction of apoptosis in human HCT116 cells assessed as late apoptotic cells after 24 hrs by annexin-V staining based flow cytometry analysis; format: functional, cell-based
# HT-29 [29] = assay: Anticancer activity against human HT-29 cells assessed as inhibition of cell growth after 48 hrs by MTT assay; format: functional, cell-based; conditions: HT-29, 48 h; summary of the method: as §1
smiles,measurement,setting,value
Br.Br.N=C(N)[Se]Cc1nc2ccccc2nc1C[Se]C(=N)N,Activity,HCT-116 [1],50.26%
same,pIC50,RKO [2],5.60
same,Activity,HCT-116 [3],6.48%
same,Activity,HCT-116 [4],2.64%
same,pIC50,HT-29 [5],5.30
same,pIC50,[6],5.54
same,viability at 2.5 µM,HCT-116 [7],85%
same,pIC50,A549,5.52
same,pIC50,RKO [8],5.72
same,pIC50,HT-29 [9],5.66
same,pIC50,[10],5.18
same,Ratio IC50,HCT-116 [11],>50
same,Activity,HCT-116 [12],0.68%
same,Activity,HCT-116 [13],11.64%
same,viability at 2.5 µM,HCT-116 [14],66.2%
same,pIC50,[15],5.54
same,Activity,HCT-116 [16],Dose-dependent effect
same,viability at 5 µM,HCT-116 [17],16.1%
same,pIC50,[18],5.48
same,Activity,HCT-116 [19],0.2%
same,Activity,HCT-116 [20],Active
same,pIC50,[21],6.15
same,Activity,HCT-116 [22],35.68%
same,Ratio IC50,RKO [23],>50
same,Activity,HCT-116 [24],Dose-dependent effect
same,Activity,HCT-116 [25],39.02%
same,Activity,HCT-116 [26],3.18%
same,viability at 1 µM,HCT-116 [27],78.1%
same,Activity,HCT-116 [28],Dose-dependent effect
same,pIC50,HT-29 [29],5.39
